Experimental data taken from ChEMBL document CHEMBL1147771, “Synthesis and antibacterial activity of 9-substituted minocycline derivatives” (2006).
In brackets after ≈: the same amount, converted by molar mass.

Tests used:
Assay type in all cases: functional
[1] = system: Escherichia coli; assay: Antibacterial activity against Minocylcine sensitive Escherichia coli 89-2
Outline: (§1)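 MICs determined by agar dilution.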

[2] = system: Staphylococcus aureus; assay: Antibacterial activity against Staphylococcus aureus UBMS 88-7 carrying the tetK-resistant determinant
Outline: (§2)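 Antibacterial activity determined by agar dilution.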

[3] = system: Staphylococcus aureus; assay: Antibacterial activity against Staphylococcus aureus UBMS 90-1 carrying tetM-resistant determinant; outline: as §2
[4] = system: Staphylococcus aureus; assay: Antibacterial activity against Staphylococcus aureus Smith; outline: as §1
[5] = system: Enterococcus faecalis; assay: Antibacterial activity against Enterococcus faecalis ATCC 29212; outline: as §1
[6] = system: Escherichia coli; assay: Antibacterial activity against Escherichia coli UBMS 88-1 carrying tetB-resistant determinant; outline: as §2
[7] = system: Staphylococcus aureus; assay: Antibacterial activity against Staphylococcus aureus UBMS 90-2 carrying tetM-resistant determinant; outline: as §2
[8] = system: Staphylococcus aureus; assay: Antibacterial activity against Staphylococcus aureus UBMS 90-3; outline: as §1
[9] = system: Escherichia coli; assay: Antibacterial activity against Minocycline sensitive Escherichia coli 88-2; outline: as §1
[10] = system: Escherichia coli; assay: Antibacterial activity against Escherichia coli UBMS 89-1 carrying tetM-resistant determinant; outline: as §2
[11] = system: Escherichia coli; assay: Antibacterial activity against Minocycline sensitive Escherichia coli 90-5; outline: as §2
[12] = system: Escherichia coli; assay: Antibacterial activity against Escherichia coli UBMS 90-4 carrying tetM-resistant determinant; outline: as §2

SMILES | MIC [1] | MIC [2] | MIC [3] | MIC [4] | MIC [5] | MIC [6] | MIC [7] | MIC [8] | MIC [9] | MIC [10] | MIC [11] | MIC [12]
Cc1ccccc1C(=O)Nc1cc(N(C)C)c2c(c1O)C(O)=C1C(=O)[C@]3(O)C(O)=C(C(N)=O)C(=O)[C@@H](N(C)C)C3CC1C2 (some centres undefined) | > 32 µg/mL | 4 µg/mL (≈ 6.77 µM) | 8 µg/mL (≈ 13.5 µM) | 1 µg/mL (≈ 1.69 µM) | 2 µg/mL (≈ 3.39 µM) | 2 µg/mL (≈ 3.39 µM) | 2 µg/mL (≈ 3.39 µM) | 1 µg/mL (≈ 1.69 µM) | > 32 µg/mL |  |  | 
CN(C)c1cc(NC(=O)c2ccccc2)c(O)c2c1CC1CC3[C@H](N(C)C)C(=O)C(C(N)=O)=C(O)[C@@]3(O)C(=O)C1=C2O (some centres undefined) | > 32 µg/mL | 8 µg/mL (≈ 13.9 µM) | 4 µg/mL (≈ 6.94 µM) | 1 µg/mL (≈ 1.73 µM) | 4 µg/mL (≈ 6.94 µM) | > 32 µg/mL | 4 µg/mL (≈ 6.94 µM) | 1 µg/mL (≈ 1.73 µM) | > 32 µg/mL |  |  | 
CN(C)c1cc(NC(=O)c2cccs2)c(O)c2c1CC1CC3[C@H](N(C)C)C(=O)C(C(N)=O)=C(O)[C@@]3(O)C(=O)C1=C2O (some centres undefined) | > 32 µg/mL | 32 µg/mL (≈ 54.9 µM) | 4 µg/mL (≈ 6.87 µM) | 2 µg/mL (≈ 3.43 µM) | 8 µg/mL (≈ 13.7 µM) | > 32 µg/mL | 4 µg/mL (≈ 6.87 µM) | 2 µg/mL (≈ 3.43 µM) | > 32 µg/mL | > 32 µg/mL |  | 
CN(C)c1ccc(C(=O)Nc2cc(N(C)C)c3c(c2O)C(O)=C2C(=O)[C@]4(O)C(O)=C(C(N)=O)C(=O)[C@@H](N(C)C)C4CC2C3)cc1 (some centres undefined) | > 32 µg/mL | 16 µg/mL (≈ 25.8 µM) | 16 µg/mL (≈ 25.8 µM) | 4 µg/mL (≈ 6.45 µM) | 8 µg/mL (≈ 12.9 µM) | > 32 µg/mL | 8 µg/mL (≈ 12.9 µM) | 8 µg/mL (≈ 12.9 µM) | > 32 µg/mL | > 32 µg/mL |  | 
CN(C)CCCC(=O)Nc1cc(N(C)C)c2c(c1O)C(=O)C1=C(O)[C@]3(O)C(O)=C(C(N)=O)C(=O)[C@@H](N(C)C)C3CC1C2 (some centres undefined) |  | 16 µg/mL (≈ 27.3 µM) | 8 µg/mL (≈ 13.7 µM) | 2 µg/mL (≈ 3.41 µM) | 4 µg/mL (≈ 6.83 µM) | > 32 µg/mL | 4 µg/mL (≈ 6.83 µM) | 2 µg/mL (≈ 3.41 µM) |  |  | 16 µg/mL (≈ 27.3 µM) | 16 µg/mL (≈ 27.3 µM)
CN(C)c1cc(NC(=O)c2cccc(C(F)(F)F)c2)c(O)c2c1CC1CC3[C@H](N(C)C)C(=O)C(C(N)=O)=C(O)[C@@]3(O)C(=O)C1=C2O (some centres undefined) | > 32 µg/mL | 1 µg/mL (≈ 1.55 µM) | 1 µg/mL (≈ 1.55 µM) | 1 µg/mL (≈ 1.55 µM) | 1 µg/mL (≈ 1.55 µM) | > 32 µg/mL | 1 µg/mL (≈ 1.55 µM) | 0.5 µg/mL (≈ 0.776 µM) | > 32 µg/mL | > 32 µg/mL |  | 
CN(C)c1cc(NS(C)(=O)=O)c(O)c2c1CC1CC3[C@H](N(C)C)C(=O)C(C(N)=O)=C(O)[C@@]3(O)C(=O)C1=C2O (some centres undefined) | 2 µg/mL (≈ 3.63 µM) | 8 µg/mL (≈ 14.5 µM) | 0.25 µg/mL (≈ 0.454 µM) | 0.12 µg/mL (≈ 0.218 µM) | 0.06 µg/mL (≈ 0.109 µM) | 8 µg/mL (≈ 14.5 µM) | 0.06 µg/mL (≈ 0.109 µM) | 0.12 µg/mL (≈ 0.218 µM) | 2 µg/mL (≈ 3.63 µM) |  |  | 
CN(C)c1cc(NS(=O)(=O)c2ccccc2)c(O)c2c1CC1CC3[C@H](N(C)C)C(=O)C(C(N)=O)=C(O)[C@@]3(O)C(=O)C1=C2O (some centres undefined) | 16 µg/mL (≈ 26.1 µM) | 4 µg/mL (≈ 6.53 µM) | 4 µg/mL (≈ 6.53 µM) | 4 µg/mL (≈ 6.53 µM) | 0.06 µg/mL (≈ 0.0979 µM) | 16 µg/mL (≈ 26.1 µM) | 0.06 µg/mL (≈ 0.0979 µM) | 4 µg/mL (≈ 6.53 µM) | 8 µg/mL (≈ 13.1 µM) |  |  | 
CN(C)c1cc(NC(=O)CO)c(O)c2c1CC1CC3[C@H](N(C)C)C(=O)C(C(N)=O)=C(O)[C@@]3(O)C(=O)C1=C2O (some centres undefined) |  | > 32 µg/mL | 4 µg/mL (≈ 7.54 µM) | 0.5 µg/mL (≈ 0.942 µM) | 32 µg/mL (≈ 60.3 µM) | > 32 µg/mL | 2 µg/mL (≈ 3.77 µM) | 1 µg/mL (≈ 1.88 µM) |  |  | > 32 µg/mL | > 32 µg/mL
CN(C)CC(=O)Nc1cc(N(C)C)c2c(c1O)C(=O)C1=C(O)[C@]3(O)C(O)=C(C(N)=O)C(=O)[C@@H](N(C)C)C3CC1C2 (some centres undefined) |  | 0.5 µg/mL (≈ 0.897 µM) | 0.12 µg/mL (≈ 0.215 µM) | 0.06 µg/mL (≈ 0.108 µM) | 0.06 µg/mL (≈ 0.108 µM) | 0.25 µg/mL (≈ 0.448 µM) |  | 0.06 µg/mL (≈ 0.108 µM) |  |  | 0.12 µg/mL (≈ 0.215 µM) | 0.25 µg/mL (≈ 0.448 µM)
CN(C)c1cc(NC(=O)CNC2CCCC2)c(O)c2c1CC1CC3[C@H](N(C)C)C(=O)C(C(N)=O)=C(O)[C@@]3(O)C(=O)C1=C2O (some centres undefined) |  | 2 µg/mL (≈ 3.35 µM) | 0.25 µg/mL (≈ 0.418 µM) | 0.25 µg/mL (≈ 0.418 µM) | 0.12 µg/mL (≈ 0.201 µM) | 0.25 µg/mL (≈ 0.418 µM) |  | 0.12 µg/mL (≈ 0.201 µM) |  |  | 0.25 µg/mL (≈ 0.418 µM) | 0.25 µg/mL (≈ 0.418 µM)
CN(C)c1cc(NS(=O)(=O)c2cccs2)c(O)c2c1CC1CC3[C@H](N(C)C)C(=O)C(C(N)=O)=C(O)[C@@]3(O)C(=O)C1=C2O (some centres undefined) | 16 µg/mL (≈ 25.9 µM) | 2 µg/mL (≈ 3.23 µM) | 1 µg/mL (≈ 1.62 µM) | 0.03 µg/mL (≈ 0.0485 µM) | 0.25 µg/mL (≈ 0.404 µM) | 32 µg/mL (≈ 51.7 µM) | 0.25 µg/mL (≈ 0.404 µM) | 0.25 µg/mL (≈ 0.404 µM) | 8 µg/mL (≈ 12.9 µM) |  |  | 
CC(=O)Nc1nc(C)c(S(=O)(=O)Nc2cc(N(C)C)c3c(c2O)C(O)=C2C(=O)[C@]4(O)C(O)=C(C(N)=O)C(=O)[C@@H](N(C)C)C4CC2C3)s1 (some centres undefined) | > 32 µg/mL | 32 µg/mL (≈ 46.3 µM) | 32 µg/mL (≈ 46.3 µM) | 2 µg/mL (≈ 2.9 µM) | 1 µg/mL (≈ 1.45 µM) | > 32 µg/mL | 4 µg/mL (≈ 5.79 µM) | 2 µg/mL (≈ 2.9 µM) | > 32 µg/mL | 32 µg/mL (≈ 46.3 µM) |  | 
CN(C)c1cc(NC(=O)c2ccccc2F)c(O)c2c1CC1CC3[C@H](N(C)C)C(=O)C(C(N)=O)=C(O)[C@@]3(O)C(=O)C1=C2O (some centres undefined) | > 32 µg/mL | 8 µg/mL (≈ 13.5 µM) | 4 µg/mL (≈ 6.73 µM) | 1 µg/mL (≈ 1.68 µM) | 4 µg/mL (≈ 6.73 µM) | > 32 µg/mL | 2 µg/mL (≈ 3.36 µM) | 1 µg/mL (≈ 1.68 µM) | > 32 µg/mL |  |  | 
CN(C)c1cc(NS(=O)(=O)c2ccc(Cl)cc2)c(O)c2c1CC1CC3[C@H](N(C)C)C(=O)C(C(N)=O)=C(O)[C@@]3(O)C(=O)C1=C2O (some centres undefined) | > 32 µg/mL | 1 µg/mL (≈ 1.55 µM) | 0.25 µg/mL (≈ 0.386 µM) | 0.12 µg/mL (≈ 0.185 µM) | 0.06 µg/mL (≈ 0.0927 µM) | > 32 µg/mL | 0.12 µg/mL (≈ 0.185 µM) | 0.12 µg/mL (≈ 0.185 µM) | > 32 µg/mL |  |  | 
CN(C)c1cc(NC(=O)CCC2CCCC2)c(O)c2c1CC1CC3[C@H](N(C)C)C(=O)C(C(N)=O)=C(O)[C@@]3(O)C(=O)C1=C2O (some centres undefined) |  | 8 µg/mL (≈ 13.4 µM) | 8 µg/mL (≈ 13.4 µM) | 4 µg/mL (≈ 6.7 µM) | 8 µg/mL (≈ 13.4 µM) | > 128 µg/mL | 8 µg/mL (≈ 13.4 µM) | 4 µg/mL (≈ 6.7 µM) |  |  | > 128 µg/mL | > 128 µg/mL
CN(C)c1ccc(O)c2c1C[C@H]1C[C@H]3[C@H](N(C)C)C(O)=C(C(N)=O)C(=O)[C@@]3(O)C(O)=C1C2=O [MINOCYCLINE] | 2 µg/mL (≈ 4.37 µM) | 0.25 µg/mL (≈ 0.546 µM) | 8 µg/mL (≈ 17.5 µM) | 0.06 µg/mL (≈ 0.131 µM) | 2 µg/mL (≈ 4.37 µM) | 16 µg/mL (≈ 35 µM) | 2 µg/mL (≈ 4.37 µM) | 0.03 µg/mL (≈ 0.0656 µM) | 0.25 µg/mL (≈ 0.546 µM) | > 32 µg/mL |  | 
CN(C)c1cc(NC(=O)CNC(C)(C)C)c(O)c2c1C[C@H]1C[C@H]3[C@H](N(C)C)C(O)=C(C(N)=O)C(=O)[C@@]3(O)C(O)=C1C2=O [TIGECYCLINE] |  | 0.5 µg/mL (≈ 0.854 µM) | 0.12 µg/mL (≈ 0.205 µM) | 0.25 µg/mL (≈ 0.427 µM) | 0.12 µg/mL (≈ 0.205 µM) | 0.5 µg/mL (≈ 0.854 µM) |  | 0.25 µg/mL (≈ 0.427 µM) |  |  | 0.25 µg/mL (≈ 0.427 µM) | 0.12 µg/mL (≈ 0.205 µM)
